Our source for the folding enthalpy and Tm values is the array DNA melting data of Ke et al. (doi:10.1101/2024.01.08.574731).

Series [1] in a line: folding enthalpy; higher = less favourable; fluorescence melt of hairpins on a sequencing array, two-state fit. The conditions noted are these: sodium 0.088 M. The gist of the method: (§1)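 Hairpins were imaged by Cy3 fluorescence on a sequenced MiSeq flow cell with annealed Cy3 and quencher oligos, in 50 mM Na-HEPES pH 8.0, 25 mM NaCl, in 2.5 °C steps up to 60 °C. Bootstrapped two-state fits of normalised signals gave melting temperature and folding enthalpy. Four replicates were combined by inverse variance, and fitted temperatures were raised by 9.35 °C to match UV melts.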

A short description of series [2]: melting temperature; fluorescence melt of hairpins on a sequencing array, two-state fit, raised by 9.35 °C to match UV melts. As to conditions: sodium 0.088 M. The essentials: as §1

For GACAGAGGAAACTTTGTC ((((.((....)).)))), the folding enthalpy in series [1] is -25.3 kcal/mol. The Tm in series [2] amounted to 36.7 °C.

In the case of GACAGCACGAAAGTGGTC (((..(((....)))))), the folding enthalpy in series [1] was -13.7 kcal/mol. Further, the Tm in series [2] worked out at 36 °C.

Turning to GACAGCCGAAAGGCAGTC (((.(((....))).))), the folding enthalpy in series [1] is -22.5 kcal/mol. In addition, the Tm in series [2] was determined as 60.1 °C.

Turning to GACAGCCGAAAGGCCGTC (((.(((....))).))), the folding enthalpy in series [1] was -18.7 kcal/mol. Also, the Tm in series [2] came out at 55 °C.

On to GACAGCGAAAGCTGCGTC ((((((....)))..))), for which, in series [1], the folding enthalpy was -10.1 kcal/mol. The Tm in series [2] is 48 °C.

GACAGCGAAAGCTTGTC ((((((....))).))): the folding enthalpy in series [1] was -22 kcal/mol. Moreover, the Tm in series [2] was 52.6 °C.

Consider GACAGCGGAAACGCTGCC (.(((((....))))).), for which the folding enthalpy in series [1] was -11.5 kcal/mol. The Tm in series [2] amounted to 52.6 °C.

Turning to GACAGTGGAAACACCATC ((..(((....)))..)), in series [1], the folding enthalpy was -10.3 kcal/mol. For the same sequence, in series [2], the Tm turned out to be 19.9 °C.

For GACATAACGAAAGTTGTC (((..(((....)))))), the folding enthalpy in series [1] is -25 kcal/mol. In addition, in series [2], the Tm is 37.4 °C.

Turning to GACATACGAAAGTAGGTC (((.(((....))).))), the folding enthalpy in series [1] was -39.1 kcal/mol. For the same sequence, the Tm in series [2] worked out at 52.7 °C.

For the sequence GACATAGAAATATGTC ((((((....)))))), in series [1], the folding enthalpy is -30 kcal/mol. Also, in series [2], the Tm came to 45.5 °C.

For the sequence GACATCCGAAAGGAAGTC (((.(((....))).))), the folding enthalpy in series [1] is -36.6 kcal/mol. Also, in series [2], the Tm came out at 48.8 °C.

Turning to GACATCGAAAGATGTC ((((((....)))))), in series [1], the folding enthalpy was -39.7 kcal/mol. Further, in series [2], the Tm came out at 64.4 °C.

As for GACATCGGAAACGATATC ((.((((....)))).)), the folding enthalpy in series [1] was -21.9 kcal/mol. For the same sequence, in series [2], the Tm was determined as 31.6 °C.

Take GACATCGGAAACGATGTC (((((((....))))))): the folding enthalpy in series [1] was -44 kcal/mol. The Tm in series [2] was 66.6 °C.

For the sequence GACATGCGAAAGCAAGTC (((.(((....))).))), the folding enthalpy in series [1] is -25.5 kcal/mol. Also, the Tm in series [2] came to 53.3 °C.

In the case of GACCAACGAAAGTTAGTC (((.(((....))).))), in series [1], the folding enthalpy was -26 kcal/mol. In addition, the Tm in series [2] turned out to be 38.8 °C.

Regarding GACCAAGGAAACCTGGTC (((((.(....).))))), the folding enthalpy in series [1] is -33.4 kcal/mol. Also, the Tm in series [2] worked out at 47.2 °C.

GACCACGAAAGTGACGTC ((((((....)))..))): the folding enthalpy in series [1] was -16.5 kcal/mol. In addition, in series [2], the Tm was found to be 37.5 °C.

In the case of GACCACGAAAGTGTAGTC ((((((....)))..))), the folding enthalpy in series [1] was -18.6 kcal/mol. Moreover, the Tm in series [2] amounted to 41.1 °C.

For GACCACGAAAGTGTTGTC ((((((....)))..))), the folding enthalpy in series [1] is -18.7 kcal/mol. For the same sequence, the Tm in series [2] is 34.4 °C.

As for GACCACGGAAACACGGTC ((((..(....)..)))), in series [1], the folding enthalpy is -30.3 kcal/mol. In addition, the Tm in series [2] was found to be 35.3 °C.

Turning to GACCAGCGAAAGCTTGTC (((.(((....))).))), the folding enthalpy in series [1] is -24 kcal/mol. Further, in series [2], the Tm turned out to be 47.8 °C.

Consider GACCAGGGAAACCTGGTC (((((((....))))))), for which the folding enthalpy in series [1] was -34.4 kcal/mol. In addition, the Tm in series [2] was found to be 67.5 °C.

As to GACCATGAAAATGGTC ((((((....)))))), the folding enthalpy in series [1] is -36.9 kcal/mol. For the same sequence, the Tm in series [2] is 61.8 °C.

Take GACCCACGAAAGTGTGTC (((.(((....))).))): the folding enthalpy in series [1] is -27.4 kcal/mol. Moreover, the Tm in series [2] was found to be 48.9 °C.

For GACCCAGGAAACCGGGTC (((((.(....).))))), the folding enthalpy in series [1] was -32.8 kcal/mol. The Tm in series [2] amounted to 52.9 °C.

For GACCCCGAAAGGGACGTC ((((((....)))..))), the folding enthalpy in series [1] is -17 kcal/mol. Besides, the Tm in series [2] is 40.4 °C.

For GACCCCGAAAGGGCGGTC ((((((....)))..))), in series [1], the folding enthalpy is -17.2 kcal/mol. For the same sequence, the Tm in series [2] was found to be 45.9 °C.

GACCCCGAAAGGGCGTC ((((((....))).))): the folding enthalpy in series [1] was -36.6 kcal/mol. The Tm in series [2] was 56.7 °C.

As for GACCCCGGAAACGGGACC (..((((....))))..), in series [1], the folding enthalpy is -8.3 kcal/mol. Moreover, the Tm in series [2] was found to be 28.1 °C.

GACCCGCGAAAGCGTGTC (((.(((....))).))): the folding enthalpy in series [1] was -24 kcal/mol. Also, the Tm in series [2] is 52.6 °C.

Take GACCCGGGAAACCGGATC ((.((((....)))).)): the folding enthalpy in series [1] was -16.3 kcal/mol. In series [2], the Tm turned out to be 43.2 °C.

Turning to GACCCTACGAAAGTAGTC (((..(((....)))))), the folding enthalpy in series [1] is -11.3 kcal/mol. Besides, the Tm in series [2] is 28 °C.

GACCCTGGAAACAGGATC ((.((((....)))).)): the folding enthalpy in series [1] was -21.8 kcal/mol. Besides, the Tm in series [2] came out at 37.6 °C.

For GACCGAACGAAAGTTGTC (((..(((....)))))), the folding enthalpy in series [1] is -17 kcal/mol. For the same sequence, the Tm in series [2] amounted to 29.5 °C.

Regarding GACCGACGAAAGTCGTC (((.(((....)))))), in series [1], the folding enthalpy was -10.6 kcal/mol. The Tm in series [2] was 45 °C.
